Assay results published in ChEMBL document CHEMBL1157665, “Novel 4-thiazolidinone derivatives as potential antifungal and antibacterial drugs” (2010).
≈ marks a conversion by molar mass, not a printed value.

Legend:
[1] = test system: Aspergillus niger; assay: Antifungal activity against Aspergillus niger ATCC 6275 after 72 hrs by serial sub-cultivation method; assay type: functional; conditions: ATCC 6275, 72 h
How it was run: (§1)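 MFC was found by serial sub-cultivation of 2 µl into plates holding 100 µl broth per well, then incubation 72 h at 28 °C. MFC is the lowest concentration with no visible growth, taken as 99.5% killing of the original inoculum. Spore inocula came from malt agar cultures washed with 0.85% saline and 0.1% Tween 80.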

[2] = test system: Aspergillus versicolor; assay: Antifungal activity against Aspergillus versicolor ATCC 11730 after 72 hrs by serial dilution method; assay type: functional; conditions: ATCC 11730, 72 h
How it was run: (§2)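 Fungi were kept on malt agar at 4 °C and sub-cultured monthly. Spores were washed off the agar with sterile 0.85% saline containing 0.1% Tween 80 (v/v). Modified microdilution in 96-well plates. MIC is the lowest concentration with no visible growth under the binocular microscope. Inoculum checked on malt agar for contamination and validity.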

[3] = test system: Aspergillus versicolor; assay: Antifungal activity against Aspergillus versicolor ATCC 11730 after 72 hrs by serial sub-cultivation method; assay type: functional; conditions: ATCC 11730, 72 h; how it was run: as §1
[4] = test system: Aspergillus flavus; assay: Antifungal activity against Aspergillus flavus ATCC 9643 after 72 hrs by serial dilution method; assay type: functional; conditions: ATCC 9643, 72 h; how it was run: as §2
[5] = test system: Aspergillus flavus; assay: Antifungal activity against Aspergillus flavus ATCC 9643 after 72 hrs by serial sub-cultivation method; assay type: functional; conditions: ATCC 9643, 72 h; how it was run: as §1
[6] = test system: Fulvia fulva; assay: Antifungal activity against Fulvia fulva TK 5318 after 72 hrs by serial dilution method; assay type: functional; conditions: TK 5318, 72 h; how it was run: as §2
[7] = test system: Fulvia fulva; assay: Antifungal activity against Fulvia fulva TK 5318 after 72 hrs by serial sub-cultivation method; assay type: functional; conditions: TK 5318, 72 h; how it was run: as §1
[8] = test system: Bacillus cereus; assay: Antibacterial activity against Bacillus cereus clinical isolate after 24 hrs; assay type: functional
How it was run: (§3)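 Broth microdilution MIC in 96-well plates. Compounds in LB broth with bacterial inoculum of 1.0 × 10^4 cfu per well, from suspensions adjusted with sterile saline to 1.0 × 10⁵ CFU/ml. Incubated 24 h at […] as printed. MIC taken as the lowest concentration with no visible growth under the binocular microscope. OD at 655 nm also read against blank. Streptomycin and ampicillin as positive controls. Duplicate, repeated three times.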

[9] = test system: Bacillus cereus; assay: Antibacterial activity against Bacillus cereus clinical isolate after 72 hrs by serial sub-cultivation method; assay type: functional
How it was run: (§4)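 MBC was found by serial sub-cultivation of 2 µl from the MIC wells into plates holding 100 µl broth per well, then incubation for 72 h. MBC is the lowest concentration with no visible growth, i.e. 99.5% killing of the original inoculum. Bacterial inoculum was 1.0 × 10^4 cfu per well in LB broth. Duplicate, repeated three times.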

[10] = test system: Micrococcus flavus; assay: Antibacterial activity against Micrococcus flavus ATCC 10240 after 24 hrs; assay type: functional; conditions: ATCC 10240, 24 h; how it was run: as §3
[11] = test system: Micrococcus flavus; assay: Antibacterial activity against Micrococcus flavus ATCC 10240 after 72 hrs by serial sub-cultivation method; assay type: functional; conditions: ATCC 10240, 72 h; how it was run: as §4
[12] = test system: Staphylococcus aureus; assay: Antibacterial activity against Staphylococcus aureus ATCC 6538 after 24 hrs; assay type: functional; conditions: ATCC 6538, 24 h; how it was run: as §3
[13] = test system: Staphylococcus aureus; assay: Antibacterial activity against Staphylococcus aureus ATCC 6538 after 72 hrs by serial sub-cultivation method; assay type: functional; conditions: ATCC 6538, 72 h; how it was run: as §4
[14] = test system: Escherichia coli; assay: Antibacterial activity against Escherichia coli ATCC 35210 after 24 hrs; assay type: functional; conditions: ATCC 35210, 24 h; how it was run: as §3
[15] = test system: Escherichia coli; assay: Antibacterial activity against Escherichia coli ATCC 35210 after 72 hrs by serial sub-cultivation method; assay type: functional; conditions: ATCC 35210, 72 h; how it was run: as §4
[16] = test system: Pseudomonas aeruginosa; assay: Antibacterial activity against Pseudomonas aeruginosa ATCC 27853 after 24 hrs; assay type: functional; conditions: ATCC 27853, 24 h; how it was run: as §3
[17] = test system: Pseudomonas aeruginosa; assay: Antibacterial activity against Pseudomonas aeruginosa ATCC 27853 after 72 hrs by serial sub-cultivation method; assay type: functional; conditions: ATCC 27853, 72 h; how it was run: as §4
[18] = test system: Proteus mirabilis; assay: Antibacterial activity against Proteus mirabilis after 24 hrs; assay type: functional; how it was run: as §3
[19] = test system: Proteus mirabilis; assay: Antibacterial activity against Proteus mirabilis after 72 hrs by serial sub-cultivation method; assay type: functional; how it was run: as §4
[20] = test system: Salmonella typhimurium; assay: Antibacterial activity against Salmonella Typhimurium ATCC 13311 after 24 hrs; assay type: functional, Salmonella enterica subsp. enterica serovar Typhimurium; conditions: Salmonella enterica, ATCC 13311, 24 h; how it was run: as §3
[21] = test system: Salmonella typhimurium; assay: Antibacterial activity against Salmonella Typhimurium ATCC 13311 after 72 hrs by serial sub-cultivation method; assay type: functional, Salmonella enterica subsp. enterica serovar Typhimurium; conditions: Salmonella enterica, ATCC 13311, 72 h; how it was run: as §4
[22] = test system: Listeria monocytogenes; assay: Antibacterial activity against Listeria monocytogenes NCTC 7973 after 24 hrs; assay type: functional; conditions: NCTC 7973, 24 h; how it was run: as §3
[23] = test system: Listeria monocytogenes; assay: Antibacterial activity against Listeria monocytogenes NCTC 7973 after 72 hrs by serial sub-cultivation method; assay type: functional; conditions: NCTC 7973, 72 h; how it was run: as §4
[24] = test system: Talaromyces funiculosus; assay: Antifungal activity against Penicillium funiculosum ATCC 36839 after 72 hrs by serial dilution method; assay type: functional; conditions: ATCC 36839, 72 h; how it was run: as §2
[25] = test system: Talaromyces funiculosus; assay: Antifungal activity against Penicillium funiculosum ATCC 36839 after 72 hrs by serial sub-cultivation method; assay type: functional; conditions: ATCC 36839, 72 h; how it was run: as §1
[26] = test system: Penicillium ochrochloron; assay: Antifungal activity against Penicillium ochrochloron ATCC 9112 after 72 hrs by serial dilution method; assay type: functional; conditions: ATCC 9112, 72 h; how it was run: as §2
[27] = test system: Penicillium ochrochloron; assay: Antifungal activity against Penicillium ochrochloron ATCC 9112 after 72 hrs by serial sub-cultivation method; assay type: functional; conditions: ATCC 9112, 72 h; how it was run: as §1
[28] = test system: Trichoderma viride; assay: Antifungal activity against Trichoderma viride IAM 5061 after 72 hrs by serial dilution method; assay type: functional; conditions: IAM 5061, 72 h; how it was run: as §2
[29] = test system: Trichoderma viride; assay: Antifungal activity against Trichoderma viride IAM 5061 after 72 hrs by serial sub-cultivation method; assay type: functional; conditions: IAM 5061, 72 h; how it was run: as §1
[30] = test system: Aspergillus niger; assay: Antifungal activity against Aspergillus niger ATCC 6275 after 72 hrs by serial dilution method; assay type: functional; conditions: ATCC 6275, 72 h; how it was run: as §2
[31] = test system: Aspergillus fumigatus; assay: Antifungal activity against Aspergillus fumigatus plant isolate after 72 hrs by serial dilution method
[32] = test system: Aspergillus fumigatus; assay: Antifungal activity against Aspergillus fumigatus plant isolate after 72 hrs by serial sub-cultivation method

Compound	MIC [8]	MBC [9]	MIC [10]	MBC [11]	MIC [12]	MBC [13]	MIC [14]	MBC [15]	MIC [16]	MBC [17]	MIC [18]	MBC [19]	MIC [20]	MBC [21]	MIC [22]	MBC [23]	further results
COc1cc(/C=C2\S/C(=N\c3nc(C45CC6CC(CC(C6)C4)C5)cs3)NC2=O)cc(OC)c1O	20.9 µM (≈ 10.4 µg/mL)	20.9 µM (≈ 10.4 µg/mL)	10.5 µM (≈ 5.23 µg/mL)	20.9 µM (≈ 10.4 µg/mL)	10.5 µM (≈ 5.23 µg/mL)	15.7 µM (≈ 7.81 µg/mL)	20.9 µM (≈ 10.4 µg/mL)	41.8 µM (≈ 20.8 µg/mL)	15.7 µM (≈ 7.81 µg/mL)	41.8 µM (≈ 20.8 µg/mL)	41.8 µM (≈ 20.8 µg/mL)	62.7 µM (≈ 31.2 µg/mL)	10.5 µM (≈ 5.23 µg/mL)	15.7 µM (≈ 7.81 µg/mL)	20.9 µM (≈ 10.4 µg/mL)	41.8 µM (≈ 20.8 µg/mL)	MFC [1]: 20.9 µM (≈ 10.4 µg/mL); MIC [2]: 15.7 µM (≈ 7.81 µg/mL); MFC [3]: 20.9 µM (≈ 10.4 µg/mL); MIC [4]: 10.5 µM (≈ 5.23 µg/mL); MFC [5]: 20.9 µM (≈ 10.4 µg/mL); MIC [6]: 5.2 µM (≈ 2.59 µg/mL); MFC [7]: 20.9 µM (≈ 10.4 µg/mL); MIC [24]: 10.5 µM (≈ 5.23 µg/mL); MFC [25]: 20.9 µM (≈ 10.4 µg/mL); MIC [26]: 5.2 µM (≈ 2.59 µg/mL); MFC [27]: 10.5 µM (≈ 5.23 µg/mL); MIC [28]: 10.5 µM (≈ 5.23 µg/mL); MFC [29]: 20.9 µM (≈ 10.4 µg/mL); MIC [30]: 10.5 µM (≈ 5.23 µg/mL); MIC [31]: 15.7 µM (≈ 7.81 µg/mL); MFC [32]: 20.9 µM (≈ 10.4 µg/mL)
CC1(C)S[C@@H]2[C@H](NC(=O)[C@H](N)c3ccccc3)C(=O)N2[C@H]1C(=O)O [AMPICILLIN]	248 µM (≈ 86.7 µg/mL)	372 µM (≈ 130 µg/mL)	248 µM (≈ 86.7 µg/mL)	372 µM (≈ 130 µg/mL)	248 µM (≈ 86.7 µg/mL)	372 µM (≈ 130 µg/mL)	372 µM (≈ 130 µg/mL)	492 µM (≈ 172 µg/mL)	744 µM (≈ 260 µg/mL)	1240 µM (≈ 433 µg/mL)	372 µM (≈ 130 µg/mL)	492 µM (≈ 172 µg/mL)	248 µM (≈ 86.7 µg/mL)	492 µM (≈ 172 µg/mL)	372 µM (≈ 130 µg/mL)	744 µM (≈ 260 µg/mL)	–
